Results: article PMC7215194 (Heliyon, 2020)

Key:
A431 cells [1] = assay: TAMRA-peptides internalization assay, confocal microscopy of living cells; type: cell-based, human
In short: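 A431 cells (2.5 × 10^5) were seeded in coverslip-bottom imaging dishes in DMEM with 10% FBS. After 6 h, serum-deprived medium with N-terminal 5(6)-TAMRA-labeled test peptides (20 μg/ml) was added for 5 min or overnight, with free TAMRA (1.7 μM) as control. Living cells were gently washed and imaged by confocal microscopy with a 63x objective, 561 nm laser and white light, taking z-planes every 0.8 μm.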

A431 cells [2] = assay: Anchorage-independent growth assay in soft agar; type: cell-based, human; conditions: 14 days, n = 4; for effect on size and number of colonies grown in soft agar: 20 μM W-7 or 25 μM W-12, 10% FBS, colonies >60 μm
In short: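 A431 cells (10^5 per 60 mm dish) suspended in DMEM ± 10% (v/v) FBS with 10 mM NaOH-Hepes pH 7.5 in 0.3% agarose, layered over 0.5% agarose. Fed every 72–96 h with fresh medium ± 10 nM EGF, 20 μM W-7 or 25 μM W-12 in DMSO; vehicle 0.4% DMSO. Imaged at day 14 with a 4x objective; colonies ≥60 μm counted.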

A431 cells [3] = assay: Artificial wound healing assay; type: cell-based, human; conditions: for effect of W-7/W-12 on cell migration in the absence of EGF: 20 μM, no EGF, time-lapse 48 h, n = 3
A431 cells [4] = assay: Cell detachment assay; type: cell-based, human; conditions: overnight with 20 μg/ml peptides or 20 μM W-7/W-12, then 1 mM EGTA, n = 3
In short: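 A431 cells (DMEM, 2 mM L-glutamine, 10% FBS, 37 °C, 5% CO2) were seeded at 10^6 per 60 mm dish in 10% FBS. After 6 h, test peptides (20 μg/ml) or W-7/W-12 (20 μM) in DMSO were added in serum-deprived medium overnight, with 0.2–0.4% DMSO vehicle controls. Cells were then exposed to 1 mM EGTA, and detached cells in aliquots were counted in a Neubauer chamber over time. Values are mean ± SEM percent detached, n = 3.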

hepatocarcinoma cells = conditions: EGF-dependent vs basal EGF-independent proliferation; cited from earlier work

Row | Molecule | membrane blebbing (initiation of apoptosis) of treated cells (A431 cells [1]) | effect on size and number of colonies grown in soft agar (A431 cells [2]) | effect of W-7/W-12 on cell migration in the absence of EGF (A431 cells [3]) | effect on cell detachment with EGTA (A431 cells [4]) | effect of W-7 on proliferation of hepatocarcinoma cells (hepatocarcinoma cells) | effect of EGF on anchorage-independent growth in soft agar (A431 cells [2]; 10 nM EGF) | delayed action of EGF on the initiation of cell migration (A431 cells [3]; 10 nM EGF, n = 9) [h]
1 | 5(6)-carboxytetramethylrhodamine [free TAMRA] | not observed |  |  |  |  |  | 
2 | NCCCCCCNS(=O)(=O)c1cccc2c(Cl)cccc12 [W-7, N-(6-aminohexyl)-5-chloro-1-naphthalenesulfonamide] |  | strongly inhibits | increased the initial migration rate of the cells, particularly with the high affinity inhibitor W-7 | only partially | inhibits EGF-dependent but not basal EGF-independent proliferation of hepatocarcinoma cells |  | 
3 | NCCCCNS(=O)(=O)c1ccc2ccccc2c1 [W-12, N-(4-aminobutyl)-2-naphthalenesulfonamide] |  | very low effect | increased the initial migration rate of the cells | only partially |  |  | 
4 | EGF: epidermal growth factor |  |  |  |  |  | particularly decreasing the size of the colonies | 11.5 ± 1.4
